# Source: ChEMBL document CHEMBL1129444, “Peptidomimetic inhibitors of herpes simplex virus ribonucleotide reductase with improved in vivo antiviral activity” (J Med Chem, 1996)
# pEC50, pIC50: −log10 of the molar value. *1 amine or outer side, *2 acyl side, *3 side chain or, on linkers, in order; H or OH if unused. Where a SMILES comes first, the peptide text is derived from it. [ ]: non-standard residue; d: D form. The star is where a group is joined. Asp(3,3-(CH2)4) = N[C@H](C(=O)O)C1(C(=O)O)CCCC1; Dibenzylacetyl = O=C(C(Cc1ccccc1)Cc1ccccc1)*; Leu(γ-Me)ol = CC(C)(C)C[C@@H](CO)N*; tBuAla = CC(C)(C)C[C@H](N)C(=O)O; Tle = CC(C)(C)[C@H](N)C(=O)O; NMeV = CN[C@H](C(=O)O)C(C)C; X1 = CC[C@@H](N*)C(C)(C)C; NH(3-pentyl) = CCC(CC)N*; Pyrrolidide = C1CCN(*)C1; NHcHex = C1CCC(N*)CC1; CO = O=C([*:1])[*:2]; X2 = CCCC(CCC)N*; NHiPr = CC(C)N*
# Legend:
# [1] = target: Ribonucleotide reductase large subunit R1 (Herpes simplex virus); test: Inhibitory effect was evaluated on Herpes simplex virus (HSV) ribonucleotide reductase (RR) enzyme.
# BHK-21 [2] = test: Effective concentration was evaluated against HSV-1 by using serum starved baby hamster kidney cells in a colorimetric viral yield assay.; assay type: functional, cell-based; conditions: Mesocricetus auratus
# Method in brief: (§1)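 Viral yield in serum-starved BHK cells, read colorimetrically. EC50 reported as mean of at least three separate determinations with standard deviation. Cytotoxicity measured in parallel by MTT (tetrazolium) metabolic assay to give CC50.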
# BHK-21 [3] = test: Effective concentration was evaluated against HSV-2 by using serum starved baby hamster kidney cells in a colorimetric viral yield assay.; assay type: functional, cell-based; conditions: Mesocricetus auratus
# Method in brief: as §1
Structure (SMILES),pIC50 [1],pEC50 (BHK-21 [2]),pEC50 (BHK-21 [3])
CCC(CC)NC(=O)N[C@H](C(=O)N[C@@H](CC(=O)N1CCCC1)C(=O)N[C@@H](CC(=O)O)C(=O)N[C@@H](C)C(C)(C)C)C(C)(C)C,5.57,–,–
CCC(CC)NC(=O)N[C@H](C(=O)N[C@@H](CC(=O)N1CCCC1)C(=O)N[C@@H](CC(=O)O)C(=O)N[C@H](C)C(C)(C)C)C(C)(C)C,7.57,–,–
CCC(CC)NC(=O)N[C@H](C(=O)N[C@@H](CC(=O)N1CCCC1)C(=O)N[C@@H](CC(=O)O)C(=O)N[C@H](CO)CC(C)(C)C)C(C)(C)C,8.22,–,–
CCC(CC)NC(=O)N[C@H](C(=O)N[C@@H](CC(=O)N1CCCC1)C(=O)N[C@@H](CC(=O)O)C(=O)NCC(C)C)C(C)(C)C,5.72,–,–
CC(C)C[C@H](NC(=O)[C@H](CC(=O)O)NC(=O)[C@H](CC(=O)N1CCCC1)NC(=O)[C@@H](NC(=O)NC1[C@H](C)CCC[C@@H]1C)C(C)C)C(=O)O (stereo in doubt; 9),8.70,–,–
CCC(CC)NC(=O)N[C@H](C(=O)C[C@@H](CC(=O)C(C)(C)C)C(=O)N[C@@H](CC(=O)O)C(=O)N[C@@H](CC(C)C)C(=O)O)C(C)(C)C,8.30,–,–
CC(C)C[C@H](NC(=O)[C@H](CC(=O)O)NC(=O)[C@H](CC(=O)N1CCCC1)NC(=O)[C@@H](NC(=O)NC1CCCCC1)C(C)C)C(=O)O ({NHcHex-CO}-VD(Pyrrolidide)DL-OH),6.30,–,–
CCC(CC)NC(=O)N[C@H](C(=O)N[C@@H](CC(=O)N1CCCC1)C(=O)N[C@@H](CC(=O)O)C(=O)NCC(C)(C)C)C(C)(C)C,7.40,–,–
CCC(CC)NC(=O)N[C@H](C(=O)N[C@@H](CC(=O)N1CCCC1)C(=O)N[C@@H](CC(=O)O)C(=O)N[C@@H](CC)C(C)(C)C)C(C)(C)C,5.70,–,–
CC(C)C[C@H](NC(=O)[C@H](CC(=O)O)NC(=O)[C@H](CC(=O)N1CCCC1)NC(=O)[C@@H](NC(=O)NC1[C@@H](C)CCC[C@@H]1C)C(C)C)C(=O)O.CC(C)C[C@H](NC(=O)[C@H](CC(=O)O)NC(=O)[C@H](CC(=O)N1CCCC1)NC(=O)[C@@H](NC(=O)NC1[C@H](C)CCC[C@H]1C)C(C)C)C(=O)O,7.70,–,–
C[C@@H]1CCC[C@H](C)[C@@H]1NC(=O)N[C@H](C(=O)C[C@@H](CC(=O)C(C)(C)C)C(=O)N[C@H](C(=O)NCC(C)(C)C)C1(C(=O)O)CCCC1)C(C)(C)C,–,4.77,4.59
CCC(CC)NC(=O)N[C@H](C(=O)N[C@@H](CC(=O)N1CCCC1)C(=O)N[C@@H](CC(=O)O)C(=O)N[C@@H](CC(C)(C)C)C(=O)O)C(C)(C)C ({NH(3-pentyl)-CO}-[Tle]D(Pyrrolidide)D[tBuAla]-OH),9.22,–,–
CC[C@@H](NC(=O)[C@@H](NC(=O)[C@H](CC(=O)N1CCCC1)NC(=O)[C@@H](NC(=O)N[C@@H]1[C@H](C)CCC[C@@H]1C)C(C)(C)C)C1(C(=O)O)CCCC1)C(C)(C)C,–,4.55,4.40
Nc1nc2c(ncn2COCCO)c(=O)[nH]1 [ACYCLOVIR],–,5.70,5.70
CCC(CC)NC(=O)N[C@H](C(=O)C[C@@H](CC(=O)N1CCCC1)C(=O)N[C@@H](CC(=O)O)C(=O)N[C@@H](CC(C)C)C(=O)O)C(C)(C)C,8.15,–,–
CC[C@@H](NC(=O)[C@@H](NC(=O)[C@@H](CC(=O)[C@@H](NC(=O)N[C@@H]1[C@H](C)CCC[C@@H]1C)C(C)(C)C)CC(=O)N1CCCC1)C1(C(=O)O)CCCC1)C(C)(C)C,–,4.30,4.10

Structure (SMILES),pIC50 [1],pEC50 (BHK-21 [2]),pEC50 (BHK-21 [3])
C[C@@H]1CCC[C@H](C)[C@@H]1NC(=O)N[C@H](C(=O)C[C@@H](CC(=O)C(C)(C)C)C(=O)N[C@H](C(=O)N[C@H](CO)CC(C)(C)C)C1(C(=O)O)CCCC1)C(C)(C)C,–,4.59,4.59
CCC(CC)NC(=O)N[C@H](C(=O)N[C@@H](CC(=O)N1CCCC1)C(=O)N[C@@H](CC(=O)O)C(=O)N[C@@H](CC(C)C)C(=O)O)C(C)(C)C ({NH(3-pentyl)-CO}-[Tle]D(Pyrrolidide)DL-OH),8.52,–,–
CC[C@@H](NC(=O)[C@@H](NC(=O)[C@@H](CC(=O)[C@@H](NC(=O)N[C@@H]1[C@H](C)CCC[C@@H]1C)C(C)(C)C)CC(=O)C(C)(C)C)C1(C(=O)O)CCCC1)C(C)(C)C,–,5.22,5.15
CCCC(CCC)NC(=O)N[C@H](C(=O)N[C@@H](CC(=O)N1CCCC1)C(=O)N[C@@H](CC(=O)O)C(=O)N[C@@H](CC(C)C)C(=O)O)C(C)C ({X2-CO}-VD(Pyrrolidide)DL-OH),8.15,–,–
CCC(CC)NC(=O)N[C@H](C(=O)N[C@@H](CC(=O)N1CCCC1)C(=O)N[C@@H](CC(=O)O)C(=O)N[C@@H](CC(C)C)C(=O)O)C(C)C ({NH(3-pentyl)-CO}-VD(Pyrrolidide)DL-OH),7.82,–,–
CCCC(CCC)NC(=O)N[C@H](C(=O)C[C@@H](CC(=O)C(C)(C)C)C(=O)N[C@H](C(=O)N[C@H](CC)C(C)(C)C)C1(C(=O)O)CCCC1)C(C)(C)C,–,5.22,5.30
CC[C@@H](NC(=O)[C@@H](NC(=O)[C@H](CC(=O)C(C)(C)C)NC(=O)[C@@H](NC(=O)N[C@@H]1[C@H](C)CCC[C@@H]1C)C(C)(C)C)C1(C(=O)O)CCCC1)C(C)(C)C,–,4.89,4.89
CCC(CC)NC(=O)N[C@H](C(=O)N[C@@H](CC(=O)C(C)(C)C)C(=O)N[C@@H](CC(=O)O)C(=O)N[C@@H](CC(C)C)C(=O)O)C(C)(C)C,8.52,–,–
CCC(CC)NC(=O)N[C@H](C(=O)N[C@@H](CC(=O)N1CCCC1)C(=O)N[C@@H](CC(=O)O)C(=O)N[C@H](CC)C(C)(C)C)C(C)(C)C,7.74,–,–
CC(C)C[C@H](NC(=O)[C@H](CC(=O)O)NC(=O)[C@H](CC(=O)N1CCCC1)NC(=O)[C@@H](NC(=O)NC(C)C)C(C)C)C(=O)O ({NHiPr-CO}-VD(Pyrrolidide)DL-OH),6.36,–,–
CC(C)C[C@H](NC(=O)[C@H](CC(=O)O)NC(=O)[C@H](CC(=O)N1CCCC1)NC(=O)[C@@H](NC(=O)NC1[C@H](C)CCC[C@@H]1C)C(C)C)C(=O)O (stereo in doubt; 7),7.26,–,–
CC[C@@H](NC(=O)[C@@H](NC(=O)[C@@H](CC(=O)[C@@H](NC(=O)[C@H](C(C)C)N(C)C(=O)C(Cc1ccccc1)Cc1ccccc1)C(C)(C)C)CC(=O)C(C)(C)C)C1(C(=O)O)CCCC1)C(C)(C)C,–,5.89,5.80
"CC(C)[C@@H](C(=O)N[C@H](C(=O)N[C@@H](CC(=O)N1CCCC1)C(=O)N[C@H](C(=O)N[C@H](CO)CC(C)(C)C)C1(C(=O)O)CCCC1)C(C)(C)C)N(C)C(=O)C(Cc1ccccc1)Cc1ccccc1 (Dibenzylacetyl-[NMeV][Tle]D(Pyrrolidide)[Asp(3,3-(CH2)4)]-{Leu(γ-Me)ol})",–,5.51,5.38
CCC(CC)NC(=O)N[C@H](C(=O)N[C@@H](CC(=O)N1CCCC1)C(=O)N[C@@H](CC(=O)O)C(=O)NCCC(C)(C)C)C(C)(C)C,7.00,–,–
CCC(CC)NC(=O)N[C@H](C(=O)N[C@@H](CC(=O)N1CCCC1)C(=O)N[C@@H](CC(=O)O)C(=O)NCCC(C)C)C(C)(C)C,6.46,–,–
"CC[C@@H](NC(=O)[C@@H](NC(=O)[C@H](CC(=O)N1CCCC1)NC(=O)[C@@H](NC(=O)[C@H](C(C)C)N(C)C(=O)C(Cc1ccccc1)Cc1ccccc1)C(C)(C)C)C1(C(=O)O)CCCC1)C(C)(C)C (Dibenzylacetyl-[NMeV][Tle]D(Pyrrolidide)[Asp(3,3-(CH2)4)]-X1)",–,6.10,5.74
